# Results: ChEMBL document CHEMBL1124035, “1-Amino-substituted 4-methyl-5H-pyrido[4,3-b]indoles (gamma-carbolines) as tricyclic analogues of ellipticines: a new class of antineoplastic agents” (1988)
# What was measured:
# [1] = test system: Mus musculus; assay: Antitumor activity against P388 leukemia in mice at a dose of 10 mg/kg administered intraperitoneally for 5 days; type: functional; details: route intraperitoneal
# Outline: (§1)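 CDF1 hybrid male or female mice, 10 per group, were inoculated ip with 10^6 viable P388 cells on day 0. Drugs in distilled water were given ip (0.1 mL/10 g body weight) daily D1-5. Vehicle, 5-fluorouracil and BD 84 were given the same way. T/C = median survival day of treated / controls × 100; T/C > 128% was significant; cures counted at D60.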
# [2] = test system: Calf thymus DNA; assay: Apparent DNA affinity constant; type: nucleic-acid assay; details: Bos taurus
# Outline: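 Apparent DNA affinity constant was measured by competition with ethidium bromide. Buffer was 20 mM Na2HPO4/NaH2PO4, 0.1 M NaCl, 1 mM EDTA, pH 7.4, with calf thymus DNA at 10 μg/mL. Values are given in 10^6 M⁻¹.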
# [3] = test system: Mus musculus; assay: Antitumor activity against P388 leukemia in mice at a dose of 50 mg/kg administered intraperitoneally for 5 days; Non toxic at this dose; type: functional; details: route intraperitoneal
# Outline: (§2)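 CDF1 hybrid male or female mice, 10 per group, were inoculated ip on day 0 with 10^6 viable P388 leukemia cells. Drug in distilled water was given ip (0.1 mL/10 g body weight) daily on days 1-5, with vehicle, 5-fluorouracil and BD 84 controls given the same way. T/C = median survival of treated/controls × 100; T/C > 128% counted as significant.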
# [4] = test system: L1210; assay: Ability to reduce the cell count to 50% in L1210 culture cells; type: functional; details: Mus musculus, read-out: ID50 (the source's name)
# Outline: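 L1210 cells in exponential growth in RPMI 1640 with 2 mM glutamine, penicillin/streptomycin and 10% FCS, 37 °C, 5% CO2. Drugs dissolved in distilled water were added to cells at 0.8 × 10^5 cells/mL for 48 h, then cells were counted. ID50 is the concentration halving cell proliferation versus controls, from regression of dose-response data; mean of two independent experiments.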
# [5] = test system: Mus musculus; assay: Antitumor activity against P388 leukemia in mice at a dose of 40 mg/kg administered intraperitoneally for 5 days; Nontoxic at this dose; type: functional; details: route intraperitoneal; outline: as §2
# [6] = test system: Mus musculus; assay: Antitumor activity against P388 leukemia in mice at a dose of 5 mg/kg administered intraperitoneally for 5 days; type: functional; details: route intraperitoneal; outline: as §2
# [7] = test system: Mus musculus; assay: Antitumor activity against P388 leukemia in mice at a dose of 20 mg/kg administered intraperitoneally for 5 days; type: functional; details: route intraperitoneal; outline: as §1
# [8] = test system: Mus musculus; assay: Median survival day in B16 melanoma infected mice when a dose of 2.5 mg/kg administered intraperitoneally; type: functional; details: route intraperitoneal
# Outline: (§3)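 B16 melanoma in hybrid BD F1 mice. At D0 each mouse was inoculated ip with 0.5 mL of homogenate made from 1 g of tumour in 10 mL of physiological serum. Compounds were given ip daily at the stated doses for 9 days (D1-9), with cis-platinum 0.5 mg/kg under the same schedule as positive control.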
# [9] = test system: Mus musculus; assay: Antitumor activity against P388 leukemia in mice at a dose of 20 mg/kg administered intraperitoneally; type: functional, organism-based; design: dose 20 mg/kg; outline: as §1
# [10] = test system: Mus musculus; assay: Survivors at day 30 when a dose of 10 mg/kg to P388 leukemia mice model; 0/10; type: functional
# Outline: (§4)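 P388 leukaemia in CDF1 hybrid mice, 10 per group. At D0, 10^6 viable cells were inoculated ip, followed by a single ip dose of drug in distilled water on D1. Weight change, median survival day, T/C (treated/control median survival × 100) and survivors at D30 were recorded. Controls were 20 mice.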
# [11] = test system: Mus musculus; assay: Median survival day of P388 leukemia model when a dose of 40 mg/kg administered intraperitoneally to mice; type: functional; details: route intraperitoneal; outline: as §4
# [12] = test system: Mus musculus; assay: Weight change in g when a dose of 10 mg/kg administered intraperitoneally to P388 leukemia mice model; type: functional; details: route intraperitoneal
# Outline: (§5)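 P388 model with a single ip dose. Mice (10 per group) were inoculated ip at D0 with 10^6 P388 cells and given one ip drug dose at D1. Body-weight change (g), median survival day, T/C and survivors at D30 were recorded.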
# [13] = test system: Mus musculus; assay: Antitumor activity against P388 leukemia in mice at a dose of 2.5 mg/kg administered intraperitoneally for 5 days; type: functional; details: route intraperitoneal; outline: as §1
# [14] = test system: Mus musculus; assay: Weight change in g when a dose of 40 mg/kg administered intraperitoneally to P388 leukemia mice model; type: functional; details: route intraperitoneal; outline: as §5
# [15] = test system: Mus musculus; assay: Weight change in g when a dose of 2.5 mg/kg administered intraperitoneally to B16 melanoma infected mice; type: functional; details: route intraperitoneal
# Outline: (§6)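 Hybrid BDF1 mice were inoculated ip at D0 with 0.5 mL of B16 melanoma homogenate (1 g tumor in 10 mL physiological serum). Drug was given ip daily on days 1-9, with cis-platinum 0.5 mg/kg as positive control on the same schedule.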
# [16] = test system: Mus musculus; assay: Antitumor activity against P388 cells at a dose of 10 mg/kg administered intraperitoneally to P388 leukemia model; type: functional; details: route intraperitoneal
# Outline: (§7)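 Mice were inoculated ip with 10^6 P388 leukemia cells at D0, then given a single ip drug dose on D1. Weight change was recorded. T/C % = median survival day of treated / controls × 100; survivors counted at D30; 10 mice per dose group, 20 controls.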
# [17] = test system: Mus musculus; assay: Antitumor activity against B16 melanoma infected mice at a dose of 2.5 mg/kg administered intraperitoneally; type: functional; details: route intraperitoneal
# Outline: (§8)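 Hybrid BD F1 mice were inoculated ip at D0 with 0.5 mL of B16 melanoma homogenate (1 g tumor in 10 mL physiological serum). Drugs were given ip daily D1-9. Cisplatin 0.5 mg/kg was the positive control under the same schedule.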
# [18] = test system: Mus musculus; assay: Antitumor activity against B16 melanoma infected intraperitoneally; type: functional; outline: as §8
# [19] = test system: Mus musculus; assay: Weight change in g when a dose of 10 mg/kg administered intraperitoneally to B16 melanoma infected mice; type: functional; details: route intraperitoneal; outline: as §6
# [20] = test system: Mus musculus; assay: Median survival day of P388 leukemia model when a dose of 10 mg/kg administered intraperitoneally; type: functional; details: route intraperitoneal; outline: as §4
# [21] = test system: Mus musculus; assay: Weight change in g when a dose of 5 mg/kg administered intraperitoneally to P388 leukemia mice model; type: functional; details: route intraperitoneal; outline: as §5
# [22] = test system: Mus musculus; assay: Antitumor activity against P388 leukemia in intraperitoneally for 5 days; type: functional; outline: as §1
# [23] = test system: Mus musculus; assay: Median survival day in B16 melanoma infected mice when a dose of 5 mg/kg administered intraperitoneally; type: functional; details: route intraperitoneal; outline: as §3
# [24] = test system: Mus musculus; assay: Weight change in g when a dose of 20 mg/kg administered intraperitoneally to P388 leukemia mice model; type: functional; details: route intraperitoneal; outline: as §5
# [25] = test system: Mus musculus; assay: Survivors at day 60 when a dose of 2.5 mg/kg to B16 melanoma infected mice; 0/10; type: functional
# [26] = test system: Mus musculus; assay: Weight change in g when a dose of 1.25 mg/kg administered intraperitoneally to mice; type: functional; details: route intraperitoneal; outline: as §6
# [27] = test system: Mus musculus; assay: Antitumor activity against P388 leukemia in mice at a dose of 1.25 mg/kg administered intraperitoneally for 5 days; type: functional; details: route intraperitoneal; outline: as §1
# [28] = test system: Mus musculus; assay: Antitumor activity against P388 cells at a dose of 5 mg/kg administered intraperitoneally to P388 leukemia model; type: functional; details: route intraperitoneal; outline: as §7
# [29] = test system: Mus musculus; assay: Survivors at day 30 when a dose of 20 mg/kg to P388 leukemia mice model; 0/10; type: functional; outline: as §4
# [30] = test system: Mus musculus; assay: Survivors at day 30 when a dose of 40 mg/kg to P388 leukemia mice model; 0/10; type: functional
# [31] = test system: Mus musculus; assay: Antitumor activity against P388 cells at a dose of 20 mg/kg administered intraperitoneally to P388 leukemia model; type: functional; details: route intraperitoneal; outline: as §7
# [32] = test system: Mus musculus; assay: Survivors at day 60 when a dose of 5 mg/kg to B16 melanoma infected mice; 0/10; type: functional
# [33] = test system: Mus musculus; assay: Antitumor activity against B16 melanoma infected mice at a dose of 1.25 mg/kg administered intraperitoneally; type: functional; details: route intraperitoneal; outline: as §8
# [34] = test system: Mus musculus; assay: Weight change in g when a dose of 5 mg/kg administered intraperitoneally to B16 melanoma infected mice; type: functional; details: route intraperitoneal; outline: as §6
# [35] = test system: Mus musculus; assay: Survivors at day 30 when a dose of 5 mg/kg to P388 leukemia mice model; 0/10; type: functional
# [36] = test system: Mus musculus; assay: Antitumor activity against P388 cells at a dose of 40 mg/kg administered intraperitoneally to P388 leukemia model; type: functional; details: route intraperitoneal; outline: as §7
# [37] = test system: Mus musculus; assay: Antitumor activity against B16 melanoma infected mice at a dose of 10 mg/kg administered intraperitoneally; type: functional; details: route intraperitoneal; outline: as §8
# [38] = test system: Mus musculus; assay: Median survival day in B16 melanoma infected mice when a dose of 1.25 mg/kg administered intraperitoneally; type: functional; details: route intraperitoneal; outline: as §3
# [39] = test system: Mus musculus; assay: Median survival day of P388 leukemia model when a dose of 5 mg/kg administered intraperitoneally; type: functional; details: route intraperitoneal; outline: as §4
# [40] = test system: Mus musculus; assay: Median survival day in B16 melanoma infected mice when a dose of 10 mg/kg administered intraperitoneally; type: functional; details: route intraperitoneal; outline: as §3
# [41] = test system: Mus musculus; assay: Median survival day of P388 leukemia model when a dose of 20 mg/kg administered intraperitoneally; type: functional; details: route intraperitoneal; outline: as §4
# [42] = test system: Mus musculus; assay: Survivors at day 60 when a dose of 1.25 mg/kg to B16 melanoma infected mice; 0/10; type: functional
# [43] = test system: Mus musculus; assay: Survivors at day 60 when a dose of 10 mg/kg to B16 melanoma infected mice; 0/10; type: functional
# [44] = test system: Mus musculus; assay: Antitumor activity against P388 leukemia in mice at a dose of 0.625 mg/kg administered intraperitoneally for 5 days; type: functional; details: route intraperitoneal; outline: as §1
smiles,measurement,setting,value
Cc1c[nH]c(NCCNCCO)c2c3ccccc3nc1-2,T/C,[1],109%
same,K aff,[2],50000 M⁻¹
same,T/C,[3],100%
same,IC50,[4],1140 nM
CCN(CC)CCNc1ncc(C)c2c1c1cc(O)ccc1n2C,T/C,[5],137%
same,T/C,[1],153%
same,T/C,[6],142%
same,K aff,[2],110000 M⁻¹
same,T/C,[7],182%
same,IC50,[4],150 nM
CCN(CC)CCNc1ncc(C)c2c1c1cc(OC)ccc1n2C,K aff,[2],80000 M⁻¹
same,IC50,[4],1200 nM
Cc1c[nH]c(NCCCN(C)C)c2c3cc(O)ccc3nc1-2,Median survival day,[8],38.75
same,T/C,[9],Toxic
same,Survivors,[10],0
same,Median survival day,[11],15.3
same,Weight change,[12],0.3 g
same,T/C,[13],145%
same,Weight change,[14],-1.4 g
same,Weight change,[15],1.8 g
same,T/C,[16],139%
same,T/C,[17],141%
same,T/C,[18],160%
same,Weight change,[19],0.5 g
same,Median survival day,[20],15.25
same,Weight change,[21],-0.1 g
same,T/C,[22],186%
same,Median survival day,[23],44
same,T/C,[1],148%
same,Weight change,[24],-0.8 g
same,Survivors,[25],0
same,Weight change,[26],2.8 g
same,T/C,[27],150%
same,T/C,[28],139%
same,Survivors,[29],0
same,K aff,[2],210000 M⁻¹
same,Survivors,[30],0
same,T/C,[31],142%
same,Survivors,[32],0
same,T/C,[33],116%
same,Weight change,[34],2.4 g
same,Survivors,[35],0
same,T/C,[36],139%
same,T/C,[37],42%
same,Median survival day,[38],32
same,Median survival day,[39],15.3
same,Median survival day,[40],11.7
same,Median survival day,[41],15.5
same,Survivors,[42],0
same,Survivors,[43],0
same,IC50,[4],90 nM
same,T/C,[44],139%
Cc1cnc(NCCCN2CCCC2)c2c3cc(O)ccc3n(C)c12,K aff,[2],370000 M⁻¹
same,IC50,[4],50 nM
